Results taken from ChEMBL document CHEMBL1131088 (J Med Chem, 1998).

Key:
[1] = target: Dihydroorotate dehydrogenase (quinone), mitochondrial (Homo sapiens, UniProt Q02127); test: In vitro inhibitory activity against human dihydroorotate dehydrogenase (DHODH)
Jurkat = test: In vitro inhibitory activity against Jurkat cell proliferation; format: functional, cell-based; details: Homo sapiens
Outline: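 Human Jurkat T cells kept in FCS-supplemented RPMI; 5 × 10⁴ cells/well cultured 2 days in 200 μL RPMI with test compound. Proliferation read as [³H]thymidine incorporation at the end of culture.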

Mus musculus [2] = species on record: Mus musculus; test: In vitro inhibitory activity against mouse mixed lymphocyte reaction (MLR); format: functional
Outline: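 Equal numbers of C57Bl/6 (H-2^b) and CBA/2 (H-2^k) spleen cells mixed; 4 × 10⁵ cells/well with serial dilutions (DMSO/water) in 200 μL complete RPMI, 4 days, 37 °C, 5% CO₂. Proliferation by [³H]thymidine incorporation.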

Mus musculus [3] = species on record: Mus musculus; test: In vitro inhibitory activity against murine antibody response to T-cell independent B-cell antigen TNP-LPS (type I); format: functional
Outline: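 C57Bl/6 nu/nu and C57Bl/6 spleen cells, 2 × 10⁵/well in duplicate, IMDM-ATL + 10% FCS with serial drug dilutions and optimal TNP-LPS, 4 days at 37 °C. Pooled supernatants went to ELISA on BSA-DNP plates, developed with biotin anti-mouse IgM, streptavidin-alkaline phosphatase and pNPP, read at 405/490 nm. % inhibition was taken relative to unstimulated (low) and stimulated (high) controls.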

Dihydroorotate dehydrogenase (quinone), mitochondrial, sequence (Q02127 whole entry): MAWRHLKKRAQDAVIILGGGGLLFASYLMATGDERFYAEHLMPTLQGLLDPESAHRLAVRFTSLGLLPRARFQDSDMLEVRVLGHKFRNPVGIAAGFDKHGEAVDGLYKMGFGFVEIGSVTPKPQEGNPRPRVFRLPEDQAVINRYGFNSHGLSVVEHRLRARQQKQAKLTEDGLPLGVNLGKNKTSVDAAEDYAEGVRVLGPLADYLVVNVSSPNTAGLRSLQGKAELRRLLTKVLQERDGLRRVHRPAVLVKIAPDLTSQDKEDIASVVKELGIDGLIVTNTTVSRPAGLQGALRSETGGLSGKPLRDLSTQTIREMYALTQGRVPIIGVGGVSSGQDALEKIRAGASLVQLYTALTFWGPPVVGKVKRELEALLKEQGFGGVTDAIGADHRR

Row | Compound | IC50 [1] [µM] | IC50 (Jurkat) [µM] | IC50 (Mus musculus [2]) [µM] | IC50 (Mus musculus [3]) [µM]
1 | Cc1n[nH]c(Nc2ccccc2)c1C#N | > 50 | > 50 | > 50 | > 50
2 | Cc1cc(Nc2ccc(C(F)(F)F)cc2)[nH]n1 | 16.5 | > 50 | 16.5 | 26.5
3 | Cc1n[nH]c(Nc2ccc(C(F)(F)F)cc2)c1C#N | 2.6 | > 50 | 2.1 | 5.3
4 | Cc1n[nH]c(N(C)c2ccc(C(F)(F)F)cc2)c1C#N | > 50 | > 50 | 23.6 | 19.1
5 | Cc1n[nH]c(Nc2ccc(C(F)(F)F)cc2)c1-c1ccccc1 | > 50 | – | – | 29.4
6 | N#Cc1c(-c2cccs2)n[nH]c1Nc1ccc(C(F)(F)F)cc1 | > 50 | – | – | > 50
7 | CC(C)(C)c1[nH]nc(Nc2ccc(C(F)(F)F)cc2)c1C#N | > 50 | > 50 | 5.3 | 5.8
8 | Cc1n[nH]c(Nc2cccc(C(F)(F)F)c2)c1C#N | > 50 | – | – | > 50
9 | C/C(=N\N)c1c(C)n[nH]c1Nc1ccc(C(F)(F)F)cc1 | > 50 | 41 | 20.3 | 17.4
10 | Cc1n[nH]c(Nc2ccc(C(F)(F)F)cc2)c1CO | 2.7 | – | – | 21.3
11 | Cc1n[nH]c(Nc2ccc(C#N)cc2)c1C#N | 3.2 | > 50 | 6 | 11.6
12 | N#Cc1c(-c2ccccc2)n[nH]c1Nc1ccc(C(F)(F)F)cc1 | > 50 | – | – | 32
13 | CCNc1[nH]nc(Nc2ccc(C(F)(F)F)cc2)c1C#N | > 50 | 38.7 | 7.5 | 16.9
14 | Cc1n[nH]c(Nc2c(F)cc(F)cc2F)c1C#N | 22.4 | – | – | 35
15 | Cc1n[nH]c(Nc2ccc(N)cc2)c1C#N | > 50 | – | – | > 50
16 | Cc1n[nH]c(Nc2ccc(OC(F)(F)F)cc2)c1C#N | 0.5 | 16.1 | 0.45 | 20
17 | Cc1ccc(Nc2[nH]nc(C)c2C#N)cc1 | 12.1 | – | – | > 50
18 | Cc1oncc1C(=O)Nc1ccc(C(F)(F)F)cc1 [LEFLUNOMIDE] | – | 41.4 | 7.4 | 5.1
19 | N#Cc1c(-c2ccco2)n[nH]c1Nc1ccc(C(F)(F)F)cc1 | > 50 | – | – | > 50

Row | Compound | IC50 [1] [µM] | IC50 (Jurkat) [µM] | IC50 (Mus musculus [2]) [µM] | IC50 (Mus musculus [3]) [µM]
20 | O=C1CCCc2n[nH]c(Nc3ccc(C(F)(F)F)cc3)c21 | 6.5 | 17.7 | 8.6 | 16.7
21 | Cc1n[nH]c(Nc2ccc([N+](=O)[O-])cc2)c1C#N | 9 | > 50 | 4.3 | 6.5
22 | FC(F)(F)c1ccc(Nc2[nH]nc3c2CCCC3)cc1 | 6.2 | 31.2 | 3.4 | 13.8
23 | CC(C)c1n[nH]c(Nc2ccc(C(F)(F)F)cc2)c1C#N | 4 | > 50 | 3.1 | 4.7
24 | Cc1n[nH]c(Nc2ccccc2C(F)(F)F)c1C#N | > 50 | – | – | > 50
25 | N#Cc1c(Nc2ccc(C(F)(F)F)cc2)n[nH]c1O | > 50 | – | – | > 50
26 | N#Cc1c(-c2cccnc2)n[nH]c1Nc1ccc(C(F)(F)F)cc1 | > 50 | – | – | 27
27 | Cc1n[nH]c(Nc2ccc(C(C)(C)C)cc2)c1C#N | 3.6 | 12.3 | 7.6 | 30.6
28 | N#Cc1c(-c2ccncc2)n[nH]c1Nc1ccc(C(F)(F)F)cc1 | > 50 | 10.8 | 3.6 | 13.6
29 | N#Cc1c(Nc2ccc(C(F)(F)F)cc2)n[nH]c1N | > 50 | > 50 | 3.7 | 14.7
30 | C/C=C/C[C@@H](C)[C@@H](O)[C@H]1C(=O)N[C@@H](CC)C(=O)N(C)CC(=O)N(C)[C@@H](CC(C)C)C(=O)N[C@@H](C(C)C)C(=O)N(C)[C@@H](CC(C)C)C(=O)N[C@@H](C)C(=O)N[C@H](C)C(=O)N(C)[C@@H](CC(C)C)C(=O)N(C)[C@@H](CC(C)C)C(=O)N(C)[C@@H](C(C)C)C(=O)N1C [CYCLOSPORINE] | – | > 10 | – | –
31 | Cc1n[nH]c(Nc2ccc(C(F)(F)F)cc2)c1C | 22.5 | 43 | 18.7 | 14.6
32 | Cc1n[nH]c(NCc2ccc(C(F)(F)F)cc2)c1C#N | > 50 | > 50 | 40.5 | 17.1
33 | Cc1n[nH]c(Nc2ccc(F)cc2)c1C#N | 19.4 | > 50 | 7.4 | 9.2
34 | Cc1n[nH]c(Nc2ccc(C(F)(F)F)c(Br)c2)c1C#N | > 50 | – | – | 20.9
35 | Cc1n[nH]c(Nc2cc(C(F)(F)F)cc(C(F)(F)F)c2)c1C#N | > 50 | 16.2 | 6.7 | 28
36 | N#Cc1c(C2CCCC2)n[nH]c1Nc1ccc(C(F)(F)F)cc1 | > 50 | 31.8 | 2.9 | 22.4
37 | CCOC(=O)c1c(C)n[nH]c1Nc1ccc(C(F)(F)F)cc1 | > 50 | – | – | 23.8
38 | Cc1nn(C)c(Nc2ccc(C(F)(F)F)cc2)c1C#N | > 50 | 47.2 | 16.1 | 23.1
